Screens from PubChem BioAssay.
Sampled rows, rich in hits. Any-hit rate of the full collection: about 5.7%.
CSC inhib – cancer stem cell inhibition; cancer stem cell-like cells viability, luminescence; inhibition, % at 7.5 µM; 1.1% of 300,000 active; AID 2717; in the data active means inhibition above about 75%; inconclusive means no clear call, values can overlap the other calls; tested in HMLE shEcad cells
Mdm2-MdmX inh – inhibitors of human Mdm2/MdmX interaction. inhibition, % at 8 µM. O15151+Q00987. SaOS-2 split-luciferase Mdm2/MdmX complementation, luminescence. AID 485346. 3% of 330,000 active;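 active means inhibition of at least 50% at 8 µM in the primary screen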
Target sequence (O15151 whole entry, looked up): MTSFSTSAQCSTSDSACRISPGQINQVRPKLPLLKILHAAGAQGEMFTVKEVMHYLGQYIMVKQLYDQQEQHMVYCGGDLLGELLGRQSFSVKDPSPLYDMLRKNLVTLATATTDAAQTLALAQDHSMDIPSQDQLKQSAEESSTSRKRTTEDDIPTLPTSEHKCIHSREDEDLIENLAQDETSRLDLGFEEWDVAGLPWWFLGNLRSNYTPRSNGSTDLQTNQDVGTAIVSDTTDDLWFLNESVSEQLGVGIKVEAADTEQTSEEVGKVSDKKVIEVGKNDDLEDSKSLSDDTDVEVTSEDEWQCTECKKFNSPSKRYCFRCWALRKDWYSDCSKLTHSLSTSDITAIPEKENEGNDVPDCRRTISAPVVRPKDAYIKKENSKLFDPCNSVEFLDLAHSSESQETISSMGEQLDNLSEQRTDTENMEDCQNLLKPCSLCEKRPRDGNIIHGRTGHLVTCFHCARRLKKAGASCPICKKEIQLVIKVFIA
Target sequence (Q00987 whole entry, looked up): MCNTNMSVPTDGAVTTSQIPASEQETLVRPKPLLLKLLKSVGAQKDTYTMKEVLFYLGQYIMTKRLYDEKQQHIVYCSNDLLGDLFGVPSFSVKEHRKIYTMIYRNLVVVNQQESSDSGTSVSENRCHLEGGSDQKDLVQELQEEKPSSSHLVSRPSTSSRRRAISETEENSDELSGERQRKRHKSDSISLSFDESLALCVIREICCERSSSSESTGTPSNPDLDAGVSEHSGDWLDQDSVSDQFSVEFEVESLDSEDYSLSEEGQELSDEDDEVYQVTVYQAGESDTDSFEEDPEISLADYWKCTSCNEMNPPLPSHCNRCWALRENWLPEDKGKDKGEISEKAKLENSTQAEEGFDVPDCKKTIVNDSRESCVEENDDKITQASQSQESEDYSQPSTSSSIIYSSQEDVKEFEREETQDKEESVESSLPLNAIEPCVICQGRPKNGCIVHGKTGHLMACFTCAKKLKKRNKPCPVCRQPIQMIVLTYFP
SKKanGAS inh – inhibitors of SKKanGAS S. pyogenes growth in kanamycin (SK-promoter or general growth effect); AID 1662; BacTiter-Glo, 6 h; inhibition, % at 7.5 µM; 1.3% of 300,000 active;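 active means mean replicate score, as percent of positive control median, at least 50; inconclusive means mean below 50 but one replicate at or above 50; inactive means mean and every replicate below 50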;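 further: strain carries kanamycin resistance gene driven by streptokinase promoter and grows in 40 µg/ml kanamycin; loss of luminescence reflects streptokinase promoter inhibition or plain growth inhibition; 0% = median of DMSO wells and 100% = positive control at its reference dose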
Beta apoptosis – blocks beta cell apoptosis; 0.8% of 300,000 active; INS-1E cytokine-induced death, ATP luminescence, 48 h; percent of positive-control rescue, neutral wells zero; protection from apoptosis, % (concentration not given with the values);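 active means Every replicate reaches about 75%, or at least half do and their mean reaches it too, limit read from the data; inconclusive means At least half of replicates reach the limit but their mean does not; inactive means Under half of replicates reach the limit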;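 further: 0% = cytokine-treated negative control wells and 100% = positive control rescue; higher means more ATP so stronger rescue from cytokine killing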
Calb FLC – affects C. albicans growth with fluconazole; 0.57% of 300,000 active; AID 1979; C. albicans CaCi-2 (fluconazole-resistant clinical isolate) + fluconazole, Alamar Blue growth, 48 h; growth inhibition, % (concentration not given with the values);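 active means growth inhibition above about 58% in most replicates, limit read from the data, passing the limit was not always enough; inconclusive means exactly half the replicates above a set limit; inactive means most replicates below a set limit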;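 further: all wells also contain fluconazole at 8 µg/ml as a sub-toxic cotreatment; 0% = median of DMSO wells and 100% = median of geldanamycin control wells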
T cruzi inh – blocks replication of Trypanosoma cruzi; T. cruzi beta-gal in NIH3T3, luminescence, 90 h; inhibition, % (concentration not given with the values); 1.4% of 300,000 active;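 active means mean inhibition across valid replicates above about 55%, limit read from the data; inconclusive means mean below that limit but half or more replicates reach it; inactive means mean below it, under half of replicates reach it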;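 further: signal also drops with host cell toxicity which is not excluded here; 0% = plate median of DMSO wells and 100% = zero luminescence signal; higher percent means less beta-gal luminescence so fewer parasites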
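System – NIH/3T3 host cells with β-galactosidase reporter T. cruzi · Doses – single 50 nL compound addition per well in DMSO · Reagent – 5000 T. cruzi trypomastigotes/well · Medium – Low-serum DMEM with 2% FBS · Timing – ≥90 h infection period, 3 h prior cell attachment · Evaluation – parasite load inhibition, % · Technique – GalScreen luminescence, 60 min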
Mdm2 MdmX conf – confirmation of human Mdm2/MdmX interaction inhibitors. shares compounds with Mdm2-MdmX inh. Mdm2-MdmX binding, luminescent assay. inhibition, % at 8 µM. 55% of 10,000 active; in the data active means inhibition above about 40%
Full FLuc ctr – inhibits full-length luciferase, flagging false Mdm2/MdmX hits; shares compounds with Mdm2-MdmX inh; SaOS-2 full-length luciferase counterscreen, luminescence; inhibition, % at 8 µM; 77% of 6,200 active;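 active means mean inhibition at 8 µM reaching about 37%, which flags the compound as non-specific, limit read from the data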;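 further: p53-null SaOS-2 cells with luciferase driven by a doxycycline-inducible promoter; compound on cells about two nights before reading with doxycycline added after day one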
The depositor's hits bear a star; ? = inconclusive; . = no result given.

SMILES	CSC inhib	Mdm2-MdmX inh	SKKanGAS inh	Beta apoptosis	Calb FLC	T cruzi inh	Mdm2 MdmX conf	Full FLuc ctr
CCC(C)Sc1cccc(-c2nc3ccc(Cl)cn3c2NCc2ccccc2)c1 (stereo not drawn)	58	66*	37	6	-9	24	9	.
Cc1ccc(-n2nnnc2SCC(=O)Nc2ncc(Cc3ccccc3Cl)s2)cc1	.	59*	-10	-3	-5	-4	-24	.
COc1ccc(NC(=O)C(=O)N/N=C\c2ccc(CNC(=O)C(=O)Nc3ccc(C)c(C)c3)o2)c(OC)c1	.	92*	4	.	3	-19	46*	95*
CCc1ccc(-c2nc(CN3CCC(C(=O)NCc4ccccc4OC)CC3)c(C)o2)cc1	5	57*	-3	13	-27	-14	25	.
CC[C@]12c3[nH]c4ccc(Cl)cc4c3CCN1C(=O)[C@@H](CC(=O)NC/C=C(\C)CCC=C(C)C)C[C@@H]2C(=O)N1CCN(C(=O)c2ccco2)CC1	.	66*	.	.	.	.	-11	.
Cc1nn(-c2ccccc2)c2nc(N)c(C#N)c(-c3ccc(O)c(O)c3)c12	44	55*	15	-1	-12	42	23	.
Cc1cccc(NC(=O)CNC(=O)Cn2ncc(Cl)c(Cl)c2=O)c1C	-8	100*	.	-4	.	.	56*	52*
C/C(=N\NC(=O)c1ccccc1O)c1ccc(NC(=O)Cc2ccccc2)cc1	-5	51*	12	23	-7	-7	20	.
CCCc1c(NC(=O)Nc2ccc(F)cc2)cnn1-c1ccccc1	42	89*	20	-5	3	1	61*	29
Cc1ccnc(NC(=S)N2CCN(c3cccc(C(F)(F)F)c3)CC2)c1	48	75*	68*	70	8	49	77*	46*
COc1cc(NC(=O)c2n[nH]c(=O)c3ccccc23)cc(OC)c1	-1	8	-3	1	-1	-20	.	.
COCCCNc1c2c(nc3nnnn13)CCCC2	5	8	-1	-6	1	-8	.	.
O=C(C1COc2ccccc2O1)N1CCN(Cc2ccc(Br)cc2F)CC1 (stereo not drawn)	10	25	7	2	-5	22	.	.
O=C(c1ccc(S(=O)(=O)c2ccccc2Cl)c([N+](=O)[O-])c1)N1CCCCCC1	21	51*	-12	35	2	-9	25	.
O=C(Nc1ccc(Br)c(C(F)(F)F)c1)c1ccc(C(F)(F)F)cc1	110*	96*	106*	74*	-7	47	59*	29
Cc1cc(C)cc(NC(=O)/C(C#N)=C/c2cn(CC(=O)NCc3ccco3)c3ccccc23)c1	40	95*	-6	101*	1	-34	28	.
O=C1Cc2cc(S(=O)(=O)Nc3ccc(N4CCOCC4)cc3)ccc2N1	-21	2	.	1	.	.	.	.
COc1cc(C2c3[nH]c4ccccc4c3C[C@@H]3C(=O)N(Cc4ccco4)CC(=O)N23)cc(OC)c1OC (stereo partly drawn)	-9	6	4	0	19	2	.	.
CCOC(=O)c1c(C)[nH]c(C(=O)CSc2nnc(-c3cccs3)n2Cc2ccccc2)c1C	19	65*	13	11	-1	19	42*	40*
CCn1nc([N+](=O)[O-])c(C(C#N)c2nc3cc(C(F)(F)F)ccc3s2)c(Cl)c1=O (stereo not drawn)	112*	76*	28	14	24	-16	72*	50*
CC(=O)c1cccc(S(=O)(=O)N2CCC(C(=O)Nc3cccc(C(=O)NC4CC4)c3)CC2)c1	-4	-13	.	5	.	.	.	.
COC(=O)c1c(-c2ccsc2)sc2ccc(-c3cc(OC)c(OC)c(OC)c3)cc12	56	64*	.	1	.	.	33	.
O=C(CN(Cc1ccco1)C(=O)CNS(=O)(=O)c1ccc(F)cc1)NCc1ccco1	-3	18	17	1	-15	-4	.	.
COC(=O)c1ccc(CO/N=C/c2ccc(OC)cc2OC)cc1	-12	12	-1	-5	-1	-9	.	.
Cc1cc(C)cc(NC(=O)c2cccc(C(=O)Nc3cc(C)cc(C)c3)n2)c1	-1	18	4	-1	-1	-12	.	.
SMILES	CSC inhib	Mdm2-MdmX inh	SKKanGAS inh	Beta apoptosis	Calb FLC	T cruzi inh	Mdm2 MdmX conf	Full FLuc ctr
CCN1CCN(C(=O)c2cc(S(=O)(=O)N3CCCCC3)ccc2Cl)CC1	5	18	0	-1	-11	5	.	.
Cn1c(=O)c2c(SCC(=O)Nc3ccccc3F)nc(-c3ccccc3F)nc2n(C)c1=O	37	71*	17	14	-7	2	40	61*
Cc1nn(Cc2c(Cl)cccc2Cl)c(Cl)c1/C=C/C(=O)OCC(=O)NCC(F)(F)F	7	79*	1	-5	-4	18	25	.
COc1ccc(-n2c3c(cc(C(=O)Nc4ccc(C)cc4)c2=O)C(=O)CCC3)cc1	-5	4	.	.	6	.	.	.
CCN(CC(O)Cn1c2ccccc2c2ccccc21)S(=O)(=O)c1ccc(F)cc1 (stereo not drawn)	10	19	.	4	20	-4	.	.
CCN(CC)C(=O)c1[nH]cnc1C(=O)NCC(=O)OC(C)(C)C	-1	-22	0	0	-2	-16	.	.
O=C(COC(=O)CC1CC2CCC1C2)Nc1ccccc1[N+](=O)[O-] (stereo not drawn)	.	10	.	12	.	.	.	.
Cc1c(C(=O)Nc2ccc(Nc3ccccc3)cc2)cccc1[N+](=O)[O-]	54	14	-2	10	20	15	.	.
Cc1ccc(C(=O)O/N=C(\N)Cc2cccs2)c(Cl)c1	.	100*	5	.	4	2	24	.
CN1CCN(CCCNC(=O)c2ccc3c(Cl)c4c(nc3c2)CCCC4)CC1	-18	76*	-2	-1	3	2	42*	58*
CC(C)(Oc1ccc(Br)cc1Cl)C(=O)Nc1ccon1	2	1	15	-4	7	0	.	.
CC(C)CN(C1CCS(=O)(=O)C1)S(=O)(=O)c1ccc(C(C)C)cc1 (stereo not drawn)	-7	-2	-3	-5	-3	-3	.	.
COc1cccc(NC(=O)CN(C)C(=O)c2cc(-c3ccc(F)cc3)nc3ccccc23)c1	7	62*	25	6	-4	39	34	.
O=C(NNC(=O)C(Cl)Cl)c1cnn(-c2ccccc2)c1C(F)(F)F	10	-36	6	2	-5	-12	.	.
COc1ccc(NC(=O)COc2ccc(C)c(C)c2)cc1S(=O)(=O)N1CCCCC1	6	-1	8	2	4	14	.	.
O=C(Nc1ccc(Nc2ccncc2)cc1)c1ccc([N+](=O)[O-])cc1	29	100*	3	22	-2	33	36	13
CCC(C)Sc1cccc(-c2nc3ccccn3c2NCc2ccccc2)c1 (stereo not drawn)	67	8	.	21	.	.	.	.
O=C(Nc1nc2ccccc2[nH]1)c1cccc([N+](=O)[O-])c1	-2	-53	9	13	-8	-30	.	.
